Compound activity (PubChem)
Cneo AK release = Cryptococcus neoformans lysis via adenylate kinase release; lysis activity, % at 15 µM; C. neoformans lysis, adenylate kinase release luminescence, 4 h; normalised: neutral wells 0, clomiphene wells 100; actives 0.2% (n = 360,000);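 active means mean lysis activity across replicates of at least 80%, whatever share of replicates individually reach that level; inactive means mean lysis activity below 80%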
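Assay system: C. neoformans cells. Amount: yeast cell density of 5 × 10^6 cells/mL. Technique: AK luminescence. Buffer or medium: YPD. Times: static 4 h at 37 °C with compound, 1 h detection. Dosing: single-point compound dose. Read-out: lysis from increased AK signal.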
MLL AF4-AF9 inh = inhibitors of human MLL-AF4/AF9 interaction; inhibition, % at 10 µM; P42568; actives 0.47% (n = 350,000); AID 651704; AlphaScreen, biotin-AF4 peptide binding to FLAG-AF9;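 active means every replicate reaching a set inhibition limit, whatever the replicate mean, cut at about 25% in these data; inconclusive means mean inhibition reaches that limit but some replicates miss it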;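 further: 0% = plate neutral control median and 100% = total signal loss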
Target sequence (P42568 whole entry, looked up): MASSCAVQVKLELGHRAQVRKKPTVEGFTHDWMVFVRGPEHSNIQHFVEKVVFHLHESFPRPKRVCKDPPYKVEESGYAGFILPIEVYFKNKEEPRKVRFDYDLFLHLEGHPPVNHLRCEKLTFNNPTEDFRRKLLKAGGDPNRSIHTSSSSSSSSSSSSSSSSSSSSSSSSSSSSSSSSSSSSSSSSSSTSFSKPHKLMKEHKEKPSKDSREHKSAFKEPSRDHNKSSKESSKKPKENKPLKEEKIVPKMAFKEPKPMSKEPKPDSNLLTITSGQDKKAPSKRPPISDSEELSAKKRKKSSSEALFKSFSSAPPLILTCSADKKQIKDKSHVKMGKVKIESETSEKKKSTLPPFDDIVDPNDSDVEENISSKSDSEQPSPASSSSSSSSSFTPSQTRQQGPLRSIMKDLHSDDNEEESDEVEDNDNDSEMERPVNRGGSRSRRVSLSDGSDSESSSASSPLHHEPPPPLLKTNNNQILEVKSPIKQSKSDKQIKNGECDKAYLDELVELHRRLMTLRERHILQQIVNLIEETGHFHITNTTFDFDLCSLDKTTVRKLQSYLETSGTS
rRNA inh HTS = selective bacterial rRNA inhibition in E. coli | E. coli WT GFP vs humanized-ribosome RFP mutants, fluorescence, 24 h; active compounds read low; DMSO median 0, no signal -100 | GFP signal change (wild-type ribosome), % (test concentration not listed) | actives 1.6% (n = 350,000);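 active means significant combined selectivity score with lowered wild-type GFP, culture density cut under 30%, mutant RFP and density less affected; inactive means any of these conditions unmet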
PfHsp90 yeast 2 = reduces growth (ATP signal) of yeast expressing P. falciparum Hsp90. S. cerevisiae expressing PfHsp90, BacTiter-Glo ATP, 48 h; yeast lacking PDR1 and PDR3 efflux regulators. inhibition, % at 9.4 µM. actives 0.32% (n = 310,000);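 active means every replicate shows inhibition above about 80%, whatever the replicate mean, limit read from the data; inconclusive means mean inhibition reaches the set limit but some replicate falls short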;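 further: 0% = DMSO neutral controls and 100% = 20 µM radicicol positive controls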
DENV2 CPE rescue = inhibitors of DENV2 cytopathic effect; DENV2-infected cells, cytopathic effect rescue, plate reader; CPE inhibition, % at 9.99 µM; actives 1.7% (n = 350,000); AID 651640; in the data active means CPE inhibition above about 20%, passing the limit was not always enough; inconclusive means no clear call, values can overlap the other calls; tested in BHK-21 cells;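 further: 0% = median of neutral control wells and 100% = median of positive control wells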
S100A4 inh HTS = blocks human S100A4 binding to myosin IIA peptide; inhibition, % at 10.7 µM; S100A4/TAMRA-MyoIIA peptide fluorescence polarization; AID 652163; actives 0.14% (n = 360,000);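 active means mean inhibition of at least 70% across replicates, with every replicate also reaching that level; inconclusive means mean inhibition reaches 70% but some replicates fall short; inactive means mean inhibition below 70%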
Target sequence (P26447 whole entry, looked up): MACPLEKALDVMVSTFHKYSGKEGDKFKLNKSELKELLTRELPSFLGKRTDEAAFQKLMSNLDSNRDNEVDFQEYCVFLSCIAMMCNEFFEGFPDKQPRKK
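Test system: S100A4 monomer protein. Medium: HEPES buffer with Ca2+, pH 7.2. Reagent: fluorescent myosin IIA peptide, 5 nM. Compound dosing: single-point compound testing. Timing: 5 min between mix addition and reading. Benchmarks: DMSO neutral and TFP positive wells.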
* = called active by the depositor; ? = inconclusive; nt = not tested or not shown; ! = repeats disagree. Compounds with a hit are over-represented: about 3.2% of the library has one in this group of screens.

SMILES	Cneo AK release	MLL AF4-AF9 inh	rRNA inh HTS	PfHsp90 yeast 2	DENV2 CPE rescue	S100A4 inh HTS
CN(C)c1ccc(C(C(=O)NCC2CCCO2)N(C(=O)c2snc(C(N)=O)c2N)c2ccc3c(c2)OCO3)cc1 (configuration not stated)	1	9	22	-6	-1	2
Cn1c(N)c(C(=O)COC(=O)/C=C/c2ccccc2)c(=O)n(C)c1=O	-1	-1	-20*	20	?	1
COC(=O)C[C@@H]1CC[C@H]2[C@@H](COc3ccc(NC(=O)c4ccccc4F)cc3C(=O)N2C)O1	-3	0	4	nt	4	5
CCOC(=O)/C(=N\Nc1ncnc2ccccc12)c1ccc(C)cc1	-2	42*	3	-4	4	19
O=c1[nH]c2ccccc2cc1CN(Cc1cccnc1)S(=O)(=O)c1ccc(Cl)cc1	-3	-2	-45*	-8	13	5
COc1ccc(Nc2ccc(S(=O)(=O)N3CCCCC3)cc2[N+](=O)[O-])cc1Cl	1	7	2	-3	41*	-3
C[C@@H]1CN([C@H](C)CO)C(=O)Cc2cc(NC(=O)CCC(F)(F)F)ccc2O[C@H]1CN(C)Cc1ccncc1	-3	-1	3	nt	nt	6
CN(C)c1ccnc(Nc2ccccc2)c1C#N	0	-7	21	13	-1	-19
Cc1sc2ncn(CC(=O)NCc3ccco3)c(=O)c2c1-c1ccc(F)cc1	nt	0	4	4	-2	-6
CCC(=O)N1CC[C@@H]2[C@H]1c1cc(-c3cccc(C#N)c3)ccc1N[C@@H]2CO	-17	nt	12	nt	-3	nt
C[C@H]1CN([C@@H](C)CO)C(=O)CCCn2nncc2CO[C@H]1CN(C)S(=O)(=O)c1ccc2c(c1)OCCCO2	0	1	-2	nt	-6	117*!
O=C(CSCC(=O)N1CCCCC1)Nc1nc(-c2ccc(Cl)s2)cs1	10	8	0	108*	-5	-2
COc1c(OC(C)=O)ccc(/C=C/c2ccc3ccccc3n2)c1[N+](=O)[O-]	-25	-1	-43*	-9	-7	2
CN(C)C(=O)c1ccc(-c2ccccc2[C@H]2[C@@H](C#N)N(C(=O)C3CCC3)[C@H]2CO)cc1	nt	-1	1	nt	24*	-9
COc1ccc(S(=O)(=O)N(C)C[C@H]2Oc3ccc(NC(=O)CCCN(C)C)cc3C(=O)N([C@@H](C)CO)C[C@H]2C)cc1	5	-1	-2	nt	33*	13
COc1cccc(-c2ccc3c(c2)[C@@H]2[C@@H](CCN2C(=O)C2CCC2)[C@H](CO)N3)c1	4	nt	-4	nt	-22	nt
CCC(=O)OC1(C)C(=O)C2=COC(c3ccc(OC)cc3)=CC2=C(Br)C1=O (configuration not stated)	1	-8	4	113*	-2	-18
O=C(c1ccc(F)cc1)N1CC(=O)N2[C@@H](CO)[C@H](c3ccc(C#CC4CCCC4)cc3)[C@@H]2C1	nt	6	-12	nt	-3	-6
C[C@H]1CN([C@@H](C)CO)S(=O)(=O)c2ccc(-c3cccc(C(=O)N(C)C)c3)cc2O[C@@H]1CN(C)C(=O)Cc1ccccn1	-13	3	-3	nt	-8	15
CCC(=O)N1CCC2(CC1)CN(Cc1cccc(Cl)c1)[C@H](CO)c1c2c2ccc(OC)cc2n1C	nt	0	1	nt	3	0
O=C(C[C@@H]1CC[C@@H](NC(=O)Nc2ccccc2F)[C@@H](CO)O1)NCc1ccc(F)cc1	nt	-2	3	nt	8	2
C[C@H](CO)N1C[C@H](C)[C@H](CN(C)CC2CC2)Oc2cc(C3=CCCC3)ccc2S1(=O)=O	-2	2	3	nt	-3	4
O=C(c1cccnc1)N1CC2(C1)[C@H](c1ccccc1)[C@@H](CO)N2Cc1ccccc1	nt	4	4	nt	108*	-47
COc1ccc(C#Cc2ccc3c(c2)[C@]2(C(=O)N3)[C@H](C(=O)Nc3nc4ccccc4s3)[C@H]3C(=O)O[C@H](c4ccccc4)[C@H](c4ccccc4)N3[C@@H]2c2ccccc2OCCO)cc1	-9	-3	nt	nt	9	-1
O=C(C1CCCCC1)N1CC(=O)N2[C@H](CO)[C@H](c3ccc(C#CCc4ccccc4)cc3)[C@H]2C1	nt	2	-36	nt	25*	0
SMILES	Cneo AK release	MLL AF4-AF9 inh	rRNA inh HTS	PfHsp90 yeast 2	DENV2 CPE rescue	S100A4 inh HTS
C[C@@H]1CN([C@H](C)CO)S(=O)(=O)c2ccc(C3=CCCC3)cc2O[C@H]1CN(C)C(=O)c1cnccn1	nt	nt	0	nt	nt	nt
O=C(Nc1ccc2ccccc2c1)C(C1CC1)n1c(=O)c(-c2cc3ccccc3[nH]2)nc2ccccc21 (configuration not stated)	nt	-32	14	nt	47*	-2
COc1ccccc1-c1cn(CC[C@H]2CC[C@H](NC(=O)C3CCC3)[C@H](CO)O2)nn1	1	1	-1	nt	35*	9
CC(=O)N[C@@H]1CC[C@@H](CCNC(=O)C2CCC2)O[C@H]1CO	-1	1	3	nt	-9	20
O=C(N/N=C/c1cn(-c2ccccc2)nc1-c1cccnc1)c1ccc(F)cc1	nt	1	-25*	10	2	-11
C[C@H]1CN([C@@H](C)CO)C(=O)c2cccc(NS(=O)(=O)c3cccs3)c2O[C@@H]1CN(C)CC1CCCCC1	-4	2	4	nt	-4	-12
O=C(CCl)Nc1ccc(S(=O)(=O)NC2=NCCCCC2)cc1	-1	-1	1	-2	60*	-3
Cc1ccc(C=Nc2ccccc2C(N)=O)o1	nt	-9	5	-4	10	-2
O=[N+]([O-])c1ccc(N/N=C/c2cccc(O)c2O)cc1	-3	2	-31*	1	3	-3
CO[C@@H]1CN(C)C(=O)c2ccc(NC(=O)C3CCCC3)cc2OC[C@@H](C)N(Cc2nccs2)C[C@H]1C	-1	-1	-5	nt	0	7
COC(=O)c1c(-c2ccc(OC)cc2)sc2cc(OC)c(OC)cc12	2	2	-24*	-8	-4	0
CCCNC(=O)C[C@@H]1CC[C@H]2[C@@H](COC[C@H](O)CN2C(=O)Nc2c(C)noc2C)O1	2	1	-1	nt	-1	4
